Measured values from paper PMC7032160 (Asian Journal of Pharmaceutical Sciences, 2017).
Where two headings read alike, the source gives them in different places.

Legend:
[1] = Pharmacokinetic study in rats after oral administration of JDR or gemcitabine; assay type: in vivo; conditions: male, Wistar, rat, plasma, 50 mg/kg
In short: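 Twelve male Wistar rats (180–220 g) were fasted 12 h and randomized into two groups (n = 6). Each received one oral dose: prodrug at gemcitabine-equivalent 50 mg/kg or parent drug 50 mg/kg. Blood was drawn at 0.083–48 h (prodrug) or 0.25–24 h (parent) into heparinized THU-treated tubes and spun 3000 × g 15 min; plasma was kept at −80 °C. Analysis was UPLC–MS/MS MRM, with noncompartmental parameters.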

[2] = assay type: in vitro ADME, rat; conditions: for Concentration founded: n = 3
In short: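 QC samples (n = 3) were spiked into THU-pretreated rat plasma at low, mid and high levels: 15, 125, 3200 ng/ml prodrug and 12, 125, 3200 ng/ml parent drug. 50 µl plasma was protein-precipitated with methanol plus didanosine IS and centrifuged. Extracts were held in the autosampler at 10 °C for 8 h before UPLC–MS/MS. Read-outs were found concentration and relative error.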

Cmax [1]: 1180 ± 47.1 ng/mL
Tmax [1]: 1.5 ± 0.9 h
half-life [1]: 2.61 ± 1.1 h
RE% ([2]; autosampler rack at 10 °C for 8 h, High QC): −6.4%
RE% ([2]; autosampler rack at 10 °C for 8 h, Low QC): 0.9%
RE% ([2]; autosampler rack at 10 °C for 8 h, Mid QC): 9.1%
RE% ([2]; rat plasma, bench-top (20 °C for 1 h), High QC): −8.9%
Concentration founded ([2]; rat plasma, bench-top (20 °C for 1 h), High QC (added 3200.00 ng/ml)): 2915.15 ± 95.7 ng/mL
RE% ([2]; rat plasma, bench-top (20 °C for 1 h), Low QC): −4.8%
RE% ([2]; rat plasma, bench-top (20 °C for 1 h), Mid QC): 7.8%
Concentration founded ([2]; rat plasma, bench-top (20 °C for 1 h), Mid QC (added 125.00 ng/ml)): 134.78 ± 1.6 ng/mL
RE% ([2]; rat plasma, freezing at -80 °C for 2 months, High QC): −0.1%
RE% ([2]; rat plasma, freezing at -80 °C for 2 months, Low QC): −2.1%
RE% ([2]; rat plasma, freezing at -80 °C for 2 months, Mid QC): 4.3%
Concentration founded ([2]; rat plasma, freezing at -80 °C for 2 months, Mid QC (added 125.00 ng/ml)): 130.38 ± 10.6 ng/mL
RE% ([2]; rat plasma, three freeze/thaw cycles (-80 to 20 °C), High QC): −7.3%
RE% ([2]; rat plasma, three freeze/thaw cycles (-80 to 20 °C), Low QC): −2.0%
RE% ([2]; rat plasma, three freeze/thaw cycles (-80 to 20 °C), Mid QC): 7.4%
SMILES: Nc1ccn([C@@H]2O[C@H](CO)[C@@H](O)C2(F)F)c(=O)n1 [Gemcitabine]
